Assay outcomes (PubChem)
Hits are enriched below; roughly 1.8% of the tested compounds scored in any of these assays.
CHRM5 PAM: CHRM5 positive allosteric modulation | CHO-K1 hM5, Fluo-8 calcium, ACh EC20 PAM; 0% = ACh EC20, 100% = ACh EC100 | 360,000 tested, 0.3% active | activation, % at 3 µM | P08912 | AID 624038;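 active means activation above the run cutoff, the mean activation of all test compounds plus 3 SD, cut at about 18% in these data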
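System: CHO-K1 cell line with stable human muscarinic M5 receptor expression | Also added: EC20 acetylcholine as agonist stimulus | Compound: One concentration, 3 µM final (nominal) | Timing: Fluo-8 loading 80 min at 37 °C plus 30 min room temperature | Measured by: Fluo-8 calcium dye fluorescence, kinetic read | Read-out basis: % activation, ACh-normalized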
CHRM4 PAM: positive allosteric modulators of human muscarinic M4 receptor | CHO-K1 hM4/Gqi5, Fluo-8 calcium fluorescence, ACh EC20; 0% = ACh EC20, 100% = maximal ACh | P08173 | activation, % at 3 µM | 360,000 tested, 0.4% active | AID 624126;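 active means activation above its plate's cutoff, the mean activation of sample wells plus 3 SD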
Target sequence (P08173 whole entry, looked up): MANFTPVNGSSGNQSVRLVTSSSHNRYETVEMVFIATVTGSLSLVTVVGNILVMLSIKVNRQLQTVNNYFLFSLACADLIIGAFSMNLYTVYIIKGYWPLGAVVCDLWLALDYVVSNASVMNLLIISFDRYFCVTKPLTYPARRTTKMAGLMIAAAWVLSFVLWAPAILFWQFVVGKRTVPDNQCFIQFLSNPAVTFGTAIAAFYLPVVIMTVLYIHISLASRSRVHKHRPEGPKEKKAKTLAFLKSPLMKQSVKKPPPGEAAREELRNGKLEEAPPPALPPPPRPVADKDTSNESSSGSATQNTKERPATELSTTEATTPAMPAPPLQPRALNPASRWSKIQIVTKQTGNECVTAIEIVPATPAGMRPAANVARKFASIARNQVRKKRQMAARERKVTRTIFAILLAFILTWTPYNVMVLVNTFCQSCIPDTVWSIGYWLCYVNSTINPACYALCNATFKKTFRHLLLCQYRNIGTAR
M4 antag: antagonists of human muscarinic M4 receptor (CHRM4). inhibition, % at 3 µM. CHO-hM4 cells, ACh EC80, Fluo-8 calcium fluorescence. 360,000 tested, 0.73% active. AID 624125;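 active means inhibition above its plate's cutoff, the mean inhibition of sample wells plus 3 SD, cut at about 27% in these data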
M5 ag: agonists of human muscarinic M5 receptor (CHRM5); P08912; activation, % at 3 µM; AID 624037; CHO-K1 hM5 cells, Fluo-8 calcium fluorescence; 0% DMSO wells, 100% maximal acetylcholine response; 360,000 tested, 0.19% active;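 active means activation above the run's mean over test compounds plus 3 SD, cut at about 23% in these data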;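 further: signal is peak over basal fluorescence ratio across the kinetic read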
CHRM5 antagonist: CHRM5 antagonism in calcium assay | P08912 | CHO-hM5 cells, Fluo-8 calcium fluorescence, ACh EC80 | inhibition, % at 3 µM | 360,000 tested, 0.59% active;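 active means inhibition above a per-plate cutoff, the mean of that plate's test compounds plus 3 SD, cut at about 27% in these data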
CHRM4 agonist: CHRM4 agonism in calcium assay; 360,000 tested, 0.14% active; CHO-K1 hM4/Gqi5, Fluo-8 calcium fluorescence; vehicle 0%, full acetylcholine response 100%; activation, % at 3 µM; AID 624127;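 active means activation above the run mean over all test wells plus 3 SD, cut at about 32% in these data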;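 further: peak over basal fluorescence ratio per well then scaled between controls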
Numbers stand for hits.

`C=CCN(CC=C)C(=O)CN1C(=O)NC(c2ccccc2)(c2ccccc2)C1=O` gave CHRM5 PAM inactive, CHRM4 PAM 18, M4 antag inactive, M5 ag inactive, CHRM5 antagonist inactive and CHRM4 agonist inactive.
`CC1=C(C(=O)N2CCOCC2)CC(CC(=O)NC2CCCC2)C(=O)N1Cc1ccc(F)cc1` (stereo not given) gave CHRM5 PAM inactive, CHRM4 PAM inactive, M4 antag inactive, M5 ag inactive, CHRM5 antagonist inactive and CHRM4 agonist inactive.
For COc1ccc(CCC(C)N2CCC(CO)(Cc3ccccc3)CC2)cc1 (stereo not given) the results were CHRM5 PAM inactive, CHRM4 PAM inactive, M4 antag 33, M5 ag inactive, CHRM5 antagonist inactive and CHRM4 agonist inactive.
Screening Cc1nc2ccccc2nc(C)c1=NOCc1cccc(F)c1 returned CHRM5 PAM inactive, CHRM4 PAM inactive, M4 antag inactive, M5 ag inactive, CHRM5 antagonist inactive and CHRM4 agonist inactive.
`COc1cccc(CNC(=O)c2nnn(CC(=O)Nc3ccc4c(c3)OCO4)c2N)c1` gave CHRM5 PAM inactive, CHRM4 PAM inactive, M4 antag inactive, M5 ag inactive, CHRM5 antagonist inactive and CHRM4 agonist inactive.
For CCNC(=S)NNC(=O)c1csc2c1CCCC2 the results were CHRM5 PAM inactive, CHRM4 PAM 20, M4 antag inactive, M5 ag inactive, CHRM5 antagonist inactive and CHRM4 agonist inactive.
For C/C(=N/NC(=O)CNC(=O)CCc1ccccc1)c1ccc(Cl)c(Cl)c1 the results were CHRM5 PAM inactive, CHRM4 PAM inactive, M4 antag inactive, M5 ag inactive, CHRM5 antagonist inactive and CHRM4 agonist inactive.
O=C(Nc1cccn(Cc2ccc(F)cc2)c1=O)NC1CCCCC1 was read as CHRM5 PAM inactive, CHRM4 PAM inactive, M4 antag inactive, M5 ag inactive, CHRM5 antagonist inactive and CHRM4 agonist inactive.
Clc1ccc(C(CCN2CCCC2)Cc2ccccc2)cc1 (stereo not given) was read as CHRM5 PAM inactive, CHRM4 PAM inactive, M4 antag 32, M5 ag inactive, CHRM5 antagonist inactive and CHRM4 agonist inactive.
`CN(CC(=O)Nc1ccc(C#N)cc1)CC(=O)Nc1ccc(N2CCOCC2)cc1` gave CHRM5 PAM inactive, CHRM4 PAM inactive, M4 antag inactive, M5 ag inactive, CHRM5 antagonist inactive and CHRM4 agonist inactive.
Cc1cc(N2CCCC2)c(F)cc1/C=C\[N+](=O)[O-] was read as CHRM5 PAM inactive, CHRM4 PAM inactive, M4 antag inactive, M5 ag 25, CHRM5 antagonist 64 and CHRM4 agonist inactive.
CCCCNC(=O)c1sc(=S)n2c1[nH]c(=O)c1ccc(C(=O)NCCc3ccc(OC)c(OC)c3)cc12 was read as CHRM5 PAM 25, CHRM4 PAM inactive, M4 antag inactive, M5 ag inactive, CHRM5 antagonist inactive and CHRM4 agonist inactive.
Screening Cc1cc(C)c(N(CC(=O)NCc2ccccc2)C(=O)c2csnn2)c(C)c1 returned CHRM5 PAM 23, CHRM4 PAM inactive, M4 antag inactive, M5 ag inactive, CHRM5 antagonist inactive and CHRM4 agonist inactive.
CCOC(=O)C1(C)CCCCCN1C(=O)c1ccccc1F (stereo not given) was read as CHRM5 PAM inactive, CHRM4 PAM inactive, M4 antag inactive, M5 ag inactive, CHRM5 antagonist inactive and CHRM4 agonist inactive.
Screening CCCC1C(=O)Nc2ccccc2N1C(=O)c1cccc(C)c1 (stereo not given) returned CHRM5 PAM inactive, CHRM4 PAM inactive, M4 antag 45, M5 ag inactive, CHRM5 antagonist 29 and CHRM4 agonist inactive.
Screening O=C(O)/C=C/c1cn(-c2ccccc2)nc1-c1cccc([N+](=O)[O-])c1 returned CHRM5 PAM inactive, CHRM4 PAM inactive, M4 antag inactive, M5 ag inactive, CHRM5 antagonist inactive and CHRM4 agonist inactive.
Screening CCCc1cc(C(=O)OC)c2ccccc2n1 returned CHRM5 PAM inactive, CHRM4 PAM inactive, M4 antag inactive, M5 ag inactive, CHRM5 antagonist inactive and CHRM4 agonist inactive.
Screening CC(C(=O)NCC1(c2ccccc2)CCCC1)N1CCOCC1 (stereo not given) returned CHRM5 PAM inactive, CHRM4 PAM inactive, M4 antag inactive, M5 ag inactive, CHRM5 antagonist inactive and CHRM4 agonist inactive.
Screening CC(C)c1ccc2c(c1)C(N1CCN(C)CC1)Cc1cccnc1S2 (stereo not given) returned CHRM5 PAM inactive, CHRM4 PAM inactive, M4 antag inactive, M5 ag inactive, CHRM5 antagonist inactive and CHRM4 agonist inactive.
Screening O=[N+]([O-])c1ccccc1S(=O)(=O)N1CCN(C2CCN(Cc3ccccc3)CC2)CC1 returned CHRM5 PAM inactive, CHRM4 PAM inactive, M4 antag 29, M5 ag inactive, CHRM5 antagonist inactive and CHRM4 agonist inactive.
For C[C@H](CO)N1C[C@H](C)[C@@H](CN(C)S(=O)(=O)c2ccc(C#N)cc2)OCc2cn(nn2)CCCC1=O the results were CHRM5 PAM inactive, CHRM4 PAM inactive, M4 antag inactive, M5 ag inactive, CHRM5 antagonist inactive and CHRM4 agonist inactive.
`O=C1Cc2ccccc2C(=O)N1c1cccc(Cl)c1` gave CHRM5 PAM inactive, CHRM4 PAM inactive, M4 antag inactive, M5 ag inactive, CHRM5 antagonist inactive and CHRM4 agonist inactive.
Screening CN(C)CC(c1ccccc1)c1ccccc1 returned CHRM5 PAM inactive, CHRM4 PAM inactive, M4 antag inactive, M5 ag inactive, CHRM5 antagonist inactive and CHRM4 agonist inactive.
O=C(O)CC(CC(=O)N1CCN(C(=O)c2ccco2)CC1)c1ccccc1 (stereo not given) was read as CHRM5 PAM inactive, CHRM4 PAM inactive, M4 antag inactive, M5 ag inactive, CHRM5 antagonist inactive and CHRM4 agonist inactive.
COc1cccc(NC(=O)Cn2nnc(C(=O)NCc3ccc4c(c3)OCO4)c2N)c1 was read as CHRM5 PAM 22, CHRM4 PAM inactive, M4 antag inactive, M5 ag inactive, CHRM5 antagonist inactive and CHRM4 agonist inactive.
Screening O=S(=O)(c1ccc(F)cc1)N1CC2CCCN2c2ccc(C(F)(F)F)cc21 (stereo not given) returned CHRM5 PAM inactive, CHRM4 PAM inactive, M4 antag 38.6, M5 ag inactive, CHRM5 antagonist inactive and CHRM4 agonist inactive.
Screening CCOC(=O)c1cc(N2CCCCC2)nc2ccccc12 returned CHRM5 PAM inactive, CHRM4 PAM inactive, M4 antag inactive, M5 ag inactive, CHRM5 antagonist 28 and CHRM4 agonist inactive.
For CCc1ccc(N2CC(O)(c3cccs3)[N+]3=C2SCCC3)cc1 (stereo not given) the results were CHRM5 PAM inactive, CHRM4 PAM inactive, M4 antag inactive, M5 ag inactive, CHRM5 antagonist 33 and CHRM4 agonist inactive.
